How the values were obtained:
Conditions in all cases: in vivo
[1] = Biodistribution of compound in rat muscle after 5 min of administration; assay type: ADME, organism-based, Muscle tissue
Outline: (§1)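 Rats received the 99mTc complex in normal saline (~12.5 μCi/mL) by lateral tail vein injection at ~25 μCi/kg and were killed by cervical dislocation at the stated time. Tissues were washed with saline, blotted, weighed and γ-counted to give percent injected dose/g. Time-course values are averages of male and female rats.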

Rattus norvegicus [2] = assay: Biodistribution of compound in rat kidney after 5 min of administration; assay type: ADME, organism-based
Outline: (§2)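 Female Sprague-Dawley rats (150–200 g) received the 99mTc complex in normal saline (~12.5 μCi/mL) via a lateral tail vein at ~25 μCi/kg. They were killed by cervical dislocation 5 min after injection. Tissues were washed with saline, blotted, weighed and γ-counted, and the read-out was percent injected dose per g tissue.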

Rattus norvegicus [3] = assay: Biodistribution of compound in rat liver after 5 min of administration; assay type: ADME, organism-based; outline: as §2
Rattus norvegicus [4] = assay: Biodistribution of compound in rat heart after 5 min of administration; assay type: ADME, organism-based; outline: as §2
Rattus norvegicus [5] = assay: Biodistribution of compound in rat blood after 5 min of administration; assay type: ADME, organism-based; outline: as §2
Rattus norvegicus [6] = assay: Biodistribution of compound in rat lung after 5 min of administration; assay type: ADME, organism-based; outline: as §1

In the case of Bis(m-xylene)technetium, the Dose/g [1] is reported as 0.17%, the Dose/g (Rattus norvegicus [2]) is reported as 8% and the Dose/g (Rattus norvegicus [3]) is reported as 2%. For the same substance, the Dose/g (Rattus norvegicus [4]) was 0.47%, the Dose/g (Rattus norvegicus [5]) was 0.1% and the Dose/g (Rattus norvegicus [6]) was 0.59%.
